Source: ChEMBL document CHEMBL1122471, “1,3-Diaryltriazenes: a new class of anorectic agents” (1983)

What follows are compounds tested on Rattus norvegicus (assay: Percentage of body weight reduction in male Sprague-Dawley rats at 25 mg/kg). Conditions: not given.
Format: functional
How it was run: (§1)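 Individually housed male CD Sprague-Dawley rats trained to eat their ration within 5 h were dosed orally once daily for 5 days, 10 vehicle controls and 10 treated. Body weight was taken daily before dosing. Reduction from concurrent controls was scored in bands: 16-30%, 31-45%, 46-60%, ≥61%.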

| Structure (SMILES) | Body weight reduction [%] |
| --- | --- |
| CC(C)C(=O)N(N=Nc1cc(C(F)(F)F)ccc1C#N)c1cc(C(F)(F)F)ccc1C#N | >61 |
| CCCC(=O)N(N=Nc1cc(C(F)(F)F)ccc1C#N)c1cc(C(F)(F)F)ccc1C#N | >61 |

What follows are compounds tested on Rattus norvegicus (assay: Percentage of body weight reduction in male Sprague-Dawley rats at 30 mg/kg). Conditions: not given.
Format: functional
How it was run: as §1

| Structure (SMILES) | Body weight reduction [%] |
| --- | --- |
| CN(N=Nc1cc(C(F)(F)F)ccc1C#N)c1cc(C(F)(F)F)ccc1C#N | <15 |

What follows are compounds tested on Rattus norvegicus (assay: Percentage of body weight reduction in male Sprague-Dawley rats at 50 mg/kg). Conditions: not given.
Format: functional
How it was run: as §1

| Structure (SMILES) | Body weight reduction [%] |
| --- | --- |
| FC(F)(F)c1cccc(N=NNc2cccc(C(F)(F)F)c2)c1 | <15 |
| CC(=O)N(N=Nc1cccc(C(F)(F)F)c1)c1cc(C(F)(F)F)ccc1C#N | <15 |
| Cc1ccc(C#N)c(N=NNc2cc(C)ccc2C#N)c1 | <15 |
| Clc1cccc(Cl)c1N=NNc1c(Cl)cccc1Cl | <15 |
| CC(=O)N(N=Nc1c(Cl)cccc1Cl)c1cc(C(F)(F)F)ccc1C#N | <15 |
| N#Cc1ccc(C(F)(F)F)cc1N=NN(C(=O)CCl)c1cc(C(F)(F)F)ccc1C#N | <15 |
| CCOC(=O)N(N=Nc1cc(C(F)(F)F)ccc1C#N)c1cc(C(F)(F)F)ccc1C#N | >61 |
| FC(F)(F)c1ccc(Cl)c(N=NNc2cc(C(F)(F)F)ccc2Cl)c1 | <15 |
| N#Cc1ccc(C(F)(F)F)cc1N=NN(C(=O)c1ccccc1)c1cc(C(F)(F)F)ccc1C#N | <15 |
| CC(=O)N(N=Nc1ccccc1)c1ccccc1 | >61 |
| N#Cc1ccc(C(F)(F)F)cc1N=NNc1cccc(C(F)(F)F)c1 | <15 |
| Clc1ccccc1N=NNc1ccccc1Cl | <15 |
| CCOC(=O)NC(=O)N(N=Nc1cc(C(F)(F)F)ccc1C#N)c1cc(C(F)(F)F)ccc1C#N | >61 |
| CC(=O)N(N=Nc1cc(C(F)(F)F)ccc1C#N)c1cc(C(F)(F)F)ccc1C#N | >61 |
| FC(F)(F)c1ccc(Br)c(N=NNc2cc(C(F)(F)F)ccc2Br)c1 | <15 |
| COC(=O)c1ccc(C(F)(F)F)cc1N=NNc1cc(C(F)(F)F)ccc1C(=O)OC | <15 |
| FC(F)(F)c1ccc(N=NNc2ccc(C(F)(F)F)cc2)cc1 | <15 |

The compounds below were run on Rattus norvegicus (assay: Percentage of body weight reduction in male Sprague-Dawley rats at 50 mg/kg;). Conditions: not given.
Format: functional
How it was run: as §1

| Structure (SMILES) | Body weight reduction [%] |
| --- | --- |
| N#Cc1ccccc1N=NNc1ccccc1C#N | <15 |

The compounds below were run on Rattus norvegicus (assay: Percentage of body weight reduction in male Sprague-Dawley rats at 50 mg/kg; 31-45% reduction from controls). Conditions: not given.
Format: functional
How it was run: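 Individually housed male CD Sprague-Dawley rats trained to eat their ration within 5 h were dosed orally once daily for 5 days, 10 vehicle controls and 10 treated. Body weight was taken daily before dosing.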

| Structure (SMILES) | Body weight reduction [%] |
| --- | --- |
| N#Cc1ccc(Cl)cc1N=NNc1cc(Cl)ccc1C#N | 31 |
| CN(N=Nc1ccccc1)c1ccccc1 | 31 |
| N#Cc1cc(C(F)(F)F)ccc1N=NNc1ccc(C(F)(F)F)cc1C#N | 31 |
| FC(F)(F)c1ccccc1N=NNc1ccccc1C(F)(F)F | 31 |
| CCCNC(=O)N(N=Nc1cc(C(F)(F)F)ccc1C#N)c1cc(C(F)(F)F)ccc1C#N | 31 |

These compounds were tested on Rattus norvegicus (assay: Percentage of body weight reduction in male Sprague-Dawley rats at 50 mg/kg; 46-60% reduction from controls). Conditions: dose 25 mg/kg; in the assay text read “at 25 mg/kg” for “at 50 mg/kg”.
Format: functional
How it was run: as §1

| Structure (SMILES) | Body weight reduction [%] |
| --- | --- |
| CNC(=O)N(N=Nc1cc(C(F)(F)F)ccc1C#N)c1cc(C(F)(F)F)ccc1C#N | 46 |

Same assay, conditions: dose 50 mg/kg

| Structure (SMILES) | Body weight reduction [%] |
| --- | --- |
| N#Cc1ccc(C(F)(F)F)cc1NN=Nc1c(Cl)cccc1Cl | 46 |
| N#Cc1ccc(C(F)(F)F)cc1N=NN(C(=O)Nc1ccccc1)c1cc(C(F)(F)F)ccc1C#N | 46 |
| CCCCC(=O)N(N=Nc1cc(C(F)(F)F)ccc1C#N)c1cc(C(F)(F)F)ccc1C#N | 46 |
| Clc1ccc(N=NNc2ccc(Cl)cc2)cc1 | 46 |
| COc1ccccc1N=NNc1ccccc1OC | 46 |
| CC(=O)N(N=Nc1ccc(C(F)(F)F)cc1C#N)c1ccc(C(F)(F)F)cc1 | 46 |
| CCC(=O)N(N=Nc1cc(C(F)(F)F)ccc1C#N)c1cc(C(F)(F)F)ccc1C#N | 46 |
| COC(=O)CC(=O)N(N=Nc1cc(C(F)(F)F)ccc1C#N)c1cc(C(F)(F)F)ccc1C#N | 46 |

Each compound was assayed on Rattus norvegicus (assay: Percentage of body weight reduction in male Sprague-Dawley rats at 50 mg/kg; […] reduction from controls). Conditions: not given.
Format: functional
How it was run: as §1

| Structure (SMILES) | Body weight reduction [%] |
| --- | --- |
| N#Cc1ccc(C(F)(F)F)cc1N=NNc1ccc(C(=O)O)cc1 | 16 |
| N#Cc1ccc(C(F)(F)F)cc1NN=Nc1cc(C(F)(F)F)ccc1C(=O)O | 16 |
| N#Cc1ccc(C(F)(F)F)cc1NN=Nc1ccccc1 | 16 |

What follows are compounds tested on Rattus norvegicus (assay: Percentage of body weight reduction in male Sprague-Dawley rats at 25 mg/kg; 31-45% reduction from controls). Conditions: not given.

| Structure (SMILES) | Body weight reduction [%] |
| --- | --- |
| Clc1cccc(N=NNc2cccc(Cl)c2Cl)c1Cl | 31 |
